Laboratory results from ChEMBL document CHEMBL4346763, “Incorporation of a chiral gem-disubstituted nitrogen heterocycle yields an oxazolidinone antibiotic with reduced mitochondrial toxicity” (Bioorg Med Chem Lett, 2019).
Converted amounts (≈) assume the structure as drawn.

How the values were obtained:
Staphylococcus aureus [1] = experiment: Antibacterial activity against Staphylococcus aureus JC9213 by CLSI based broth dilution assay; assay type: functional
[2] = Inhibition of protein synthesis in mitochondria (unknown origin) assessed as [35S]methionine incorporation incubated for 15 to 120 mins by paper disk assay; set-up: species or system Homo sapiens
Staphylococcus aureus [3] = experiment: Antibacterial activity against methicillin-sensitive Staphylococcus aureus ATCC 8235-4 measured after 16 hrs by broth microdilution method; assay type: functional; settings: ATCC 8235-4, 16 h
How it was run: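 Overnight culture diluted 1:200 into plates, sealed, shaken at 150 RPM at 37 °C for 16 h, then OD600 read. MIC defined as the concentration giving at least 90% growth inhibition relative to DMSO-treated wells; μM converted to μg/mL and rounded to nearest integer.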

Staphylococcus aureus [4] = experiment: Antibacterial activity against methicillin-sensitive Staphylococcus aureus ATCC 8235-4 at 6 ug/ml measured after 16 hrs by broth microdilution method relative to control; assay type: functional; settings: ATCC 8235-4, 16 h
How it was run: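 Overnight S. aureus 8235-4 culture diluted 1:200 into LB broth containing compound at 4–22 μM in 2 μM steps. Plates sealed and shaken at 150 rpm, 37 °C, 16 h. OD600 read, and growth inhibition expressed relative to DMSO carrier-only wells. μM values converted to μg/mL and rounded to the nearest integer.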

Staphylococcus aureus [5] = experiment: Antibacterial activity against methicillin-resistant Staphylococcus aureus ATCC 43300 measured after 18 hrs by broth microdilution method; assay type: functional; settings: ATCC 43300, 18 h
How it was run: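 S. aureus ATCC 43300 grown overnight in cation-adjusted Mueller Hinton broth at 37 °C, diluted 40-fold and regrown 1.5-3 h to mid-log. Inoculum 5×10^5 CFU/mL added to 8-point 1:2 serial dilutions from a top final concentration of 32 μg/mL or 20 μM, DMSO ≤0.5%, in duplicate. Incubated 18 h at 37 °C without shaking.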

Cytochrome P450 2C9 = Cytochrome P450 2C9 (Homo sapiens, UniProt P11712); experiment: Inhibition of CYP2C9 (unknown origin); assay type: ADME
[6] = Aqueous solubility of compound; assay type: physicochemical; settings: buffer
Cytochrome P450 3A4 = Cytochrome P450 3A4 (Homo sapiens, UniProt P08684); experiment: Inhibition of CYP3A4 (unknown origin); assay type: ADME
Cytochrome P450 2D6 = Cytochrome P450 2D6 (Homo sapiens, UniProt P10635); experiment: Inhibition of CYP2D6 (unknown origin); assay type: ADME
Cytochrome P450 2C19 = Cytochrome P450 2C19 (Homo sapiens, UniProt P33261); experiment: Inhibition of CYP2C19 (unknown origin); assay type: ADME
[7] = Stability in gastric pH assessed as compound remaining after 24 hrs relative to control; assay type: physicochemical
[8] = Half life in mouse hepatocytes
HepG2 = experiment: Cytotoxicity against human HepG2 cells assessed as reduction in cell viability by CellTiter-Glo assay; assay type: cell-based
Cytochrome P450 1A2 = target: T1, Cytochrome P450 1A2 (Homo sapiens, UniProt P05177); experiment: Inhibition of CYP1A2 (unknown origin); assay type: ADME
T1 sequence (P05177 whole entry): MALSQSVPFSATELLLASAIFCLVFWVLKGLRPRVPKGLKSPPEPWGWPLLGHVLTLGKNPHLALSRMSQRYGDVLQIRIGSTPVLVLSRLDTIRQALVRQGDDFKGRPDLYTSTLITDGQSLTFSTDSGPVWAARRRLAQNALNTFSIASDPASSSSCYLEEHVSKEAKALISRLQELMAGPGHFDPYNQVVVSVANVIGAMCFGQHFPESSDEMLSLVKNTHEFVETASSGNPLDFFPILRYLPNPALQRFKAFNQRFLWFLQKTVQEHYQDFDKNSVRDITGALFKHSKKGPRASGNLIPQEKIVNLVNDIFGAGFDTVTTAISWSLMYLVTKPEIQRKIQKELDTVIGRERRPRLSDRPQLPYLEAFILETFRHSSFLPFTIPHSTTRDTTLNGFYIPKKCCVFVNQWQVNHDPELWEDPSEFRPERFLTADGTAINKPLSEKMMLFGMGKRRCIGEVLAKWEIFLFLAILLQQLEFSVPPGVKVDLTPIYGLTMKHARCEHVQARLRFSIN

Staphylococcus aureus [9] = experiment: Antibacterial activity against methicillin-resistant Staphylococcus aureus ATCC 43300 at 6 ug/ml measured after 18 hrs by broth microdilution method relative to control; assay type: functional; settings: ATCC 43300, 18 h

Chain of Cytochrome P450 3A4 (P08684 whole entry): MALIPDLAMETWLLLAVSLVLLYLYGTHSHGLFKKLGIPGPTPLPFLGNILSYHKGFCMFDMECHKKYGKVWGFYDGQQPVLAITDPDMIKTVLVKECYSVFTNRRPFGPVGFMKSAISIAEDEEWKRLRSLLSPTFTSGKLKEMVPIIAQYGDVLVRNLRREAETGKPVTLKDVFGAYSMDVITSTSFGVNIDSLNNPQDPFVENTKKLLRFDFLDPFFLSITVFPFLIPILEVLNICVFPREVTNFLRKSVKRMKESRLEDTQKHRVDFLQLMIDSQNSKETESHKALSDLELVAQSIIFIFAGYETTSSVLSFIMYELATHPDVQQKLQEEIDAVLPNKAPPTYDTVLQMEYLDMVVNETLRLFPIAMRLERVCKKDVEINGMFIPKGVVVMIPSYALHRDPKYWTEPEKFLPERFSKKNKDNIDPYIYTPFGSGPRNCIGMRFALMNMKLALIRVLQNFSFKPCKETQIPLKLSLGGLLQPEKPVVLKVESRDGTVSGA
Chain of Cytochrome P450 2C19 (P33261 whole entry): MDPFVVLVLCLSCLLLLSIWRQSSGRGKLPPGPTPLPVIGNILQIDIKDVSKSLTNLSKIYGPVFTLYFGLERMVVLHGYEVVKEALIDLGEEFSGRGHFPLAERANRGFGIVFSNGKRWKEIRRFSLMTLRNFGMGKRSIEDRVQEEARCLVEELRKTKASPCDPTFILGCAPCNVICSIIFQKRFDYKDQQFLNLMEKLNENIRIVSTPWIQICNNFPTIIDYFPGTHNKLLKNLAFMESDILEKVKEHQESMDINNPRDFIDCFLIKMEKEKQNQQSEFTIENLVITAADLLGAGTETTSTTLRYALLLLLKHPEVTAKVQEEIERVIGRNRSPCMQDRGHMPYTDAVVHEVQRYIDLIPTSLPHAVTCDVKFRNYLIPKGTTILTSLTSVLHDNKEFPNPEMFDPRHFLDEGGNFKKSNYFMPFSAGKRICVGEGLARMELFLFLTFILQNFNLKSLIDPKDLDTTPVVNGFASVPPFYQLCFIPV
Chain of Cytochrome P450 2C9 (P11712 whole entry): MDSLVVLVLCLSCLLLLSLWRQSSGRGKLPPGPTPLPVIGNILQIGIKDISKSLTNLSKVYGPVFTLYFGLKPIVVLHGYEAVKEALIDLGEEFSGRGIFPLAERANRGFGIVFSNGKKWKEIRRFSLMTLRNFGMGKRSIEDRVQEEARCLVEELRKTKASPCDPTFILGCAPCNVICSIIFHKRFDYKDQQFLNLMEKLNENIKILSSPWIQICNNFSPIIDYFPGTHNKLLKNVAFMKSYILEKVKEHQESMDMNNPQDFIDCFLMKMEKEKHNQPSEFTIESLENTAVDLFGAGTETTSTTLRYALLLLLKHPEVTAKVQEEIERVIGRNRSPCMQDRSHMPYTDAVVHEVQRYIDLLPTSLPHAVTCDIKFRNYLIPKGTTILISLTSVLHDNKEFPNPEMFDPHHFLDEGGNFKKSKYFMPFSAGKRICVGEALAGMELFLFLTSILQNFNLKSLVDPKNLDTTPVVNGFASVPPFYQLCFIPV
Chain of Cytochrome P450 2D6 (P10635 whole entry): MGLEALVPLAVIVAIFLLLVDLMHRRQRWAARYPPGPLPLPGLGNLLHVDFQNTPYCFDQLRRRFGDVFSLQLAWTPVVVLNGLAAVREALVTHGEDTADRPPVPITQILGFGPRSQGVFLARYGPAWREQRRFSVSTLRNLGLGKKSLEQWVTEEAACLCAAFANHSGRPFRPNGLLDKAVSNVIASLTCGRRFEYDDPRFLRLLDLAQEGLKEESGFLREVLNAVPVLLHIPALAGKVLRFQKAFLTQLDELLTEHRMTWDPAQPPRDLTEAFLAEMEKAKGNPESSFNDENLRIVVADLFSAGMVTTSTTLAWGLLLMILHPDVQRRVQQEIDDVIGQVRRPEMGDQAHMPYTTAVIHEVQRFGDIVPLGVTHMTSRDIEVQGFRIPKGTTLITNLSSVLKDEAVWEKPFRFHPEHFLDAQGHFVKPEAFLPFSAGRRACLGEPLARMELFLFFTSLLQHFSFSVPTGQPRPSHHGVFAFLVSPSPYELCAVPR

Question: Which MIC (Staphylococcus aureus [1]) does the source give for `CC(=O)NC[C@H]1CN(c2ccc(C3=CCOCC3)c(F)c2)C(=O)O1` here?
Answer: 1 µg/mL (≈ 2.99 µM)

Question: And the IC50 [2]?
Answer: 0.95 µg/mL (≈ 2.84 µM)

Question: For `CC(=O)NC[C@H]1CN(c2ccc(-n3cncn3)c(F)c2)C(=O)O1`, which MIC (Staphylococcus aureus [1]) is on record?
Answer: 4 µg/mL (≈ 12.5 µM)

Question: And the IC50 [2]?
Answer: 1.7 µg/mL (≈ 5.32 µM)

Question: Which MIC (Staphylococcus aureus [1]) does the source give for `C/N=c1\ccc(-c2ccc(N3C[C@H](CNC(C)=O)OC3=O)cc2F)ccc1O` here?
Answer: 2 µg/mL (≈ 5.19 µM)

Question: And the IC50 [2]?
Answer: 0.83 µg/mL (≈ 2.15 µM)

Question: With `CC(=O)NC[C@H]1CN(c2ccc(N3CCOC4(CCN(C)C4)C3)c(F)c2)C(=O)O1` (some centres undefined) as the molecule, how does the MIC (Staphylococcus aureus [3]) read?
Answer: > 32 µg/mL

Question: For `CC(=O)NC[C@H]1CN(c2ccc(N3CCOC4(CCOC4)C3)c(F)c2)C(=O)O1` (some centres undefined), which inhibition at 6 µg/mL (Staphylococcus aureus [4]) is on record?
Answer: 65%

Question: For `CC(=O)NC[C@H]1CN(c2ccc(N3CCOC(C)(CCCOC(C)=O)C3)c(F)c2)C(=O)O1` (some centres undefined), which MIC (Staphylococcus aureus [3]) is on record?
Answer: > 32 µg/mL

Question: Which MIC (Staphylococcus aureus [5]) does the source give for `CC(=O)NC[C@H]1CN(c2ccc(N3CCOC(C)(CCCO)C3)c(F)c2)C(=O)O1` (some centres undefined) here?
Answer: > 32 µg/mL

Question: Which MIC (Staphylococcus aureus [3]) does the source give for `CC(=O)NC[C@H]1CN(c2ccc(N3CCOC(C)(CCN(C)C)C3)c(F)c2)C(=O)O1` (some centres undefined) here?
Answer: > 32 µg/mL

Question: Which MIC (Staphylococcus aureus [5]) does the source give for `CC(=O)NC[C@H]1CN(c2ccc(N3CCOC(C)(C)C3)c(F)c2)C(=O)O1` here?
Answer: 8 µg/mL (≈ 21.9 µM)

Question: With `CC(=O)NC[C@H]1CN(c2ccc(N3CCO[C@]4(CCCOC4)C3)c(F)c2)C(=O)O1` as the molecule, how does the MIC (Staphylococcus aureus [3]) read?
Answer: 9 µg/mL (≈ 22.1 µM)

Question: What about the INH (Cytochrome P450 2C9) of the same molecule?
Answer: > 100 µM

Question: And the solubility [6]?
Answer: > 48.49 µg/mL

Question: And the INH (Cytochrome P450 3A4)?
Answer: > 100 µM

Question: And the INH (Cytochrome P450 2D6)?
Answer: > 100 µM

Question: What about the INH (Cytochrome P450 2C19) of the same molecule?
Answer: > 100 µM

Question: And the Stability [7]?
Answer: 89%

Question: What about the t1/2 [8] of the same molecule?
Answer: 2.138 h

Question: And the EC50 (HepG2)?
Answer: > 30 µM

Question: And the INH (Cytochrome P450 1A2)?
Answer: > 100 µM

Question: With `C=CCC1(C)CN(c2ccc(N3C[C@H](CNC(C)=O)OC3=O)cc2F)CCO1` (some centres undefined) as the molecule, how does the MIC (Staphylococcus aureus [5]) read?
Answer: 16 µg/mL (≈ 40.9 µM)

Question: Which results are given for `CC(=O)NC[C@H]1CN(c2ccc(N3CCO[C@@]4(CCCOC4)C3)c(F)c2)C(=O)O1`?
Answer: MIC (Staphylococcus aureus [3]): 6 µg/mL (≈ 14.7 µM); INH (Cytochrome P450 2C9): > 100 µM; solubility [6]: > 52.15 µg/mL; INH (Cytochrome P450 3A4): > 100 µM; INH (Cytochrome P450 2D6): > 100 µM; INH (Cytochrome P450 2C19): > 100 µM; Stability [7]: 94%; MIC (Staphylococcus aureus [5]): 5 µg/mL (≈ 12.3 µM); t1/2 [8]: 2.83 h; EC50 (HepG2): > 30 µM; INH (Cytochrome P450 1A2): > 100 µM

Question: For `CCCC1(CO)CN(c2ccc(N3C[C@H](CNC(C)=O)OC3=O)cc2F)CCO1` (some centres undefined), which inhibition at 6 µg/mL (Staphylococcus aureus [4]) is on record?
Answer: 48%

Question: Which MIC (Staphylococcus aureus [3]) does the source give for `CC(=O)NC[C@H]1CN(c2ccc(N3CCOC4(CCCOC4)C3)c(F)c2)C(=O)O1` (some centres undefined) here?
Answer: 7 µg/mL (≈ 17.2 µM)

Question: With `CC(=O)NC[C@H]1CN(c2ccc(N3CCOC4(CCCN(C(C)=O)C4)C3)c(F)c2)C(=O)O1` (some centres undefined) as the molecule, how does the inhibition at 6 µg/mL (Staphylococcus aureus [4]) read?
Answer: 18%

Question: And the inhibition at 6 µg/mL (Staphylococcus aureus [9])?
Answer: 18%

Question: For `CCCC1(C)CN(c2ccc(N3C[C@H](CNC(C)=O)OC3=O)cc2F)CCO1` (some centres undefined), which MIC (Staphylococcus aureus [5]) is on record?
Answer: 16 µg/mL (≈ 40.7 µM)

Question: Which MIC (Staphylococcus aureus [3]) does the source give for `CC(=O)NC[C@H]1CN(c2ccc(N3CCOC4(CCNC4)C3)c(F)c2)C(=O)O1` (some centres undefined) here?
Answer: > 32 µg/mL

Question: With `C=CCC1(COCc2ccccc2)CN(c2ccc(N3C[C@H](CNC(C)=O)OC3=O)cc2F)CCO1` (some centres undefined) as the molecule, how does the MIC (Staphylococcus aureus [3]) read?
Answer: > 32 µg/mL

Question: Which MIC (Staphylococcus aureus [3]) does the source give for `CC(=O)NC[C@H]1CN(c2ccc(N3CCOC4(CCCNC4)C3)c(F)c2)C(=O)O1` (some centres undefined) here?
Answer: > 32 µg/mL

Question: With `CC(=O)NC[C@H]1CN(c2ccc(N3CCN(C(=O)CO)CC3)c(F)c2)C(=O)O1` [EPEREZOLID] as the molecule, how does the MIC (Staphylococcus aureus [1]) read?
Answer: 2 µg/mL (≈ 5.07 µM)

Question: What about the IC50 [2] of the same molecule?
Answer: 4.2 µg/mL (≈ 10.6 µM)

Question: Which results are given for `CC(=O)NC[C@H]1CN(c2ccc(N3CCOCC3)c(F)c2)C(=O)O1` [LINEZOLID]?
Answer: INH (Cytochrome P450 2C9): > 100 µM; IC50 [2]: 12.8 µg/mL (≈ 37.9 µM); INH (Cytochrome P450 3A4): > 100 µM; INH (Cytochrome P450 2D6): > 100 µM; INH (Cytochrome P450 2C19): > 100 µM; Stability [7]: 98%; MIC (Staphylococcus aureus [5]): 1 µg/mL (≈ 2.96 µM); t1/2 [8]: > 3.613 h; EC50 (HepG2): > 30 µM; INH (Cytochrome P450 1A2): > 100 µM
